In the library only some 5.3% were active in any assay of this set; here they are far more common.
CSC inhib: cancer stem cell inhibition | cancer stem cell-like cells viability, luminescence | inhibition, % at 7.5 µM | hit rate 1.1% among 300,000 | AID 2717; in the data active = inhibition above about 75%; inconclusive = no clear call, values can overlap the other calls; tested in HMLE shEcad cells
NALP3 yeast inh: inhibitors of NALP3 inflammasome in yeast. Yeast reconstituted NLRP3/ASC/caspase-1, beta-gal luminescence, 24 h. inhibition, % at 10 µM. hit rate 0.39% among 330,000;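 active = inhibition of 50% or more; inactive = inhibition below 50%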;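 also: plate controls were induced DMSO wells for no effect and uninduced yeast grown without galactose for full effect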
Mdm2 MdmX PPI: disrupts the human Mdm2-MdmX interaction. hit rate 3% among 330,000. SaOS-2 split-luciferase Mdm2/MdmX complementation, luminescence. inhibition, % at 8 µM. O15151+Q00987;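 active = inhibition of at least 50% at 8 µM in the primary screen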
T cruzi inh: blocks replication of Trypanosoma cruzi; T. cruzi beta-gal in NIH3T3, luminescence, 90 h; hit rate 1.4% among 300,000; inhibition, % (no concentration beside the values);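 active = mean inhibition across valid replicates above about 55%, limit read from the data; inconclusive = mean below that limit but half or more replicates reach it; inactive = mean below it, under half of replicates reach it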;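 also: signal also drops with host cell toxicity which is not excluded here; 0% = plate median of DMSO wells and 100% = zero luminescence signal; higher percent means less beta-gal luminescence so fewer parasites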
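Assay system: NIH/3T3 host cells with β-galactosidase reporter T. cruzi; input: 5,000 host fibroblasts per well; compound: single 50 nL compound addition per well in DMSO; timing: ≥90 h infection period, 3 h prior cell attachment; measured by: GalScreen β-gal luminescence, detergent lysis, 60 min; evaluation: percent inhibition of parasite-derived β-gal signal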
Beta apoptosis: beta cell apoptosis inhibition | INS-1E cytokine-induced death, ATP luminescence, 48 h; percent of positive-control rescue, neutral wells zero | AID 435005 | protection from apoptosis, % (no concentration beside the values) | hit rate 0.8% among 300,000;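 active = Every replicate reaches about 75%, or at least half do and their mean reaches it too, limit read from the data; inconclusive = At least half of replicates reach the limit but their mean does not; inactive = Under half of replicates reach the limit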;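 also: 0% = cytokine-treated negative control wells and 100% = positive control rescue; higher means more ATP so stronger rescue from cytokine killing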
Calb FLC: C. albicans growth modulation with fluconazole; C. albicans CaCi-2 (fluconazole-resistant clinical isolate) + fluconazole, Alamar Blue growth, 48 h; growth inhibition, % (concentration not given with the values); hit rate 0.57% among 300,000; AID 1979;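 active = growth inhibition above about 58% in most replicates, limit read from the data, passing the limit was not always enough; inconclusive = exactly half the replicates above a set limit; inactive = most replicates below a set limit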;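 also: all wells also contain fluconazole at 8 µg/ml as a sub-toxic cotreatment; 0% = median of DMSO wells and 100% = median of geldanamycin control wells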
An asterisk follows results filed as active.

What do the screens show for `O=C(Cn1cnc([N+](=O)[O-])n1)N/N=C/c1ccc2ccccc2c1`?
CSC inhib: -3; NALP3 yeast inh: 6; Mdm2 MdmX PPI: 12; T cruzi inh: 62*; Beta apoptosis: -2; Calb FLC: -3

How did CCN(CC)S(=O)(=O)c1cc([N+](=O)[O-])ccc1NNC(=O)Nc1ccccc1OC do in these assays?
CSC inhib: -1; NALP3 yeast inh: 12; Mdm2 MdmX PPI: -14; T cruzi inh: 16; Beta apoptosis: 9; Calb FLC: 4

How did O=C(Nc1ccn(Cc2ccccc2F)n1)c1ccc(COc2ccccc2Cl)cc1 do in these assays?
CSC inhib: 139*; NALP3 yeast inh: -1; Mdm2 MdmX PPI: 21; T cruzi inh: 24; Beta apoptosis: 6; Calb FLC: 4

What do the screens show for `Cc1ccc2ccc3ccc(C)nc3c2n1`?
CSC inhib: 8; NALP3 yeast inh: 40; Mdm2 MdmX PPI: 30; T cruzi inh: 47; Beta apoptosis: 78*

What do the screens show for `CC(NC(=O)Nc1ccccc1F)C(C)(C)C` (configuration not stated)?
CSC inhib: 0; NALP3 yeast inh: 4; Mdm2 MdmX PPI: 0; T cruzi inh: -24; Beta apoptosis: -9; Calb FLC: 58*

What do the screens show for `COc1ccc(CCNC(=O)COC(=O)c2cc(Cl)nc(Cl)c2)cc1`?
CSC inhib: -21; NALP3 yeast inh: 8; Mdm2 MdmX PPI: 13; Beta apoptosis: -4

What do the screens show for `CCc1oc2ccccc2c1C(=O)c1cc(Br)c(O)c(Br)c1`?
CSC inhib: 85*; NALP3 yeast inh: -21; Mdm2 MdmX PPI: 17; T cruzi inh: -8; Beta apoptosis: -3

How did O=C(C1=C[C@H](c2ccc3c(c2)OCO3)C[C@H](OCCCCO)O1)N1CCN(Cc2ccccc2)CC1 do in these assays?
CSC inhib: -8; NALP3 yeast inh: 6; Mdm2 MdmX PPI: 5; T cruzi inh: 30; Beta apoptosis: -2; Calb FLC: -7

What do the screens show for `CN1CCN(c2ccc(S(=O)(=O)N3CCOCC3)cc2NC(=O)CC(C)(C)C)CC1`?
CSC inhib: 8; NALP3 yeast inh: 8; Mdm2 MdmX PPI: -5; Beta apoptosis: -4

How did COc1cccc(/C=N/NC(=O)c2c(-c3ccccc3)noc2C)c1O do in these assays?
CSC inhib: 48; NALP3 yeast inh: 25; Mdm2 MdmX PPI: 34; T cruzi inh: -7; Beta apoptosis: 87*; Calb FLC: -3

How did Clc1ccc(C(CCN2CCCC2)Cc2ccccc2)cc1 (configuration not stated) do in these assays?
CSC inhib: 3; NALP3 yeast inh: 9; Mdm2 MdmX PPI: 20; T cruzi inh: 17; Beta apoptosis: 5; Calb FLC: -3

What do the screens show for `COc1cc(/C=c2\sc3n(c2=O)C(c2ccccc2)C(c2ccccc2)=NN=3)ccc1O` (configuration not stated)?
CSC inhib: 103*; NALP3 yeast inh: 30; Mdm2 MdmX PPI: 47; Beta apoptosis: 14

How did CCOc1ccc(S(=O)(=O)N(C(=O)c2ccco2)c2cc3sc(=O)oc3c3ccccc23)cc1 do in these assays?
CSC inhib: 64; NALP3 yeast inh: -1; Mdm2 MdmX PPI: 44; T cruzi inh: -7; Beta apoptosis: 99*; Calb FLC: 17

What do the screens show for `COc1ccc(NC(=O)Nc2cccc(OC)c2)cc1`?
CSC inhib: -2; NALP3 yeast inh: 23; Mdm2 MdmX PPI: -28; T cruzi inh: 3; Beta apoptosis: 2; Calb FLC: -10

How did O=C(CNS(=O)(=O)c1ccc(Br)s1)N1CCC(N2CCCCC2)CC1 do in these assays?
CSC inhib: -12; NALP3 yeast inh: 16; Mdm2 MdmX PPI: -10; Beta apoptosis: -2; Calb FLC: 3

Results for Nc1nonc1-c1nc2ccccc2n1CC(=O)N1CCCCC1 ?
CSC inhib: -7; NALP3 yeast inh: 2; Mdm2 MdmX PPI: 30; T cruzi inh: -1; Beta apoptosis: 1; Calb FLC: 3

How did CN(C)CCCN=Cc1c(O)n(Cc2ccc3c(c2)OCO3)c(=O)c2ccccc12 do in these assays?
CSC inhib: -3; NALP3 yeast inh: 1; Mdm2 MdmX PPI: 25; T cruzi inh: 75*; Beta apoptosis: 5; Calb FLC: 5

What do the screens show for `O=C(NCC(=O)N(c1ccc(F)cc1)C(C(=O)NC1CCCC1)c1cccnc1)c1cccs1` (configuration not stated)?
CSC inhib: 1; NALP3 yeast inh: 14; Mdm2 MdmX PPI: 10; T cruzi inh: -2; Beta apoptosis: -1; Calb FLC: -1

What do the screens show for `Cc1c(Cc2ccccc2)c(NCCN(C)C)n2c(nc3ccccc32)c1C#N`?
CSC inhib: -13; NALP3 yeast inh: 45; Mdm2 MdmX PPI: 18; T cruzi inh: 56*; Beta apoptosis: 10; Calb FLC: 7

Results for CC(=O)OC1CCC2C3CCC4=CC(=O)CCC4(C)C3CCC2(C)[C@]1(C)O (some centres not stated) ?
CSC inhib: -5; NALP3 yeast inh: 8; Mdm2 MdmX PPI: -23; T cruzi inh: 0; Beta apoptosis: 21; Calb FLC: -11

What do the screens show for `OCCC1CN(Cc2ccc(C(F)(F)F)cc2)CCN1Cc1ccccc1` (configuration not stated)?
NALP3 yeast inh: 22; Mdm2 MdmX PPI: 25; T cruzi inh: 10; Beta apoptosis: -7; Calb FLC: -24

What do the screens show for `COc1ccc(C(=O)C2CCCN(Cc3cccn3-c3ccc(Cl)cn3)C2)c(OC)c1` (configuration not stated)?
NALP3 yeast inh: 6; Mdm2 MdmX PPI: 38; T cruzi inh: 79*; Beta apoptosis: 8; Calb FLC: -10

Results for Cc1[nH]n(-c2ccccc2)c(=O)c1/C=N/NC(=O)c1cccc(F)c1 ?
CSC inhib: 49; NALP3 yeast inh: -10; Mdm2 MdmX PPI: 41; T cruzi inh: -25; Beta apoptosis: 92*; Calb FLC: -39

What do the screens show for `CC1CN(c2ccc([N+](=O)[O-])c(NCCOc3ccc(Cl)cc3)c2)CC(C)N1` (configuration not stated)?
CSC inhib: 108*; NALP3 yeast inh: 29; Mdm2 MdmX PPI: 30; T cruzi inh: 25; Beta apoptosis: -1; Calb FLC: -5

What do the screens show for `C[C@H](CO)N1C[C@H](C)[C@@H](CN(C)C(=O)Nc2ccc3c(c2)OCO3)Oc2c(NS(=O)(=O)c3ccc(F)cc3)cccc2C1=O`?
CSC inhib: 30; NALP3 yeast inh: 15; Mdm2 MdmX PPI: 13; Beta apoptosis: 4

What do the screens show for `COc1cc(CNCCc2ccc(S(N)(=O)=O)cc2)ccc1OCC(=O)N1CCCCC1`?
NALP3 yeast inh: 11; Mdm2 MdmX PPI: 8; T cruzi inh: 15; Calb FLC: -11

Results for CN1CCN(CCOc2ccc(Cl)c(Cl)c2)CC1 ?
CSC inhib: 35; NALP3 yeast inh: -1; Mdm2 MdmX PPI: 0; T cruzi inh: 56*; Beta apoptosis: -6; Calb FLC: 0

Results for CN(C)c1nc(OCc2ccccc2)c2ncc(=O)[nH]c2n1 ?
CSC inhib: 6; NALP3 yeast inh: 11; Mdm2 MdmX PPI: -15; Calb FLC: 26

Source: PubChem BioAssay
